Experimental data: ChEMBL document CHEMBL1146240 (J Med Chem, 2007)
Calls of active or inactive are those of the source. The rule behind the calls is not given here.

Assays:
[1] = Cytotoxicity against HECPP cells assessed as reduction of cell viability at 300 ug/mL after 24 hrs by MTT assay; format: cell-based; details: mouse
Summary of the method: (§1)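 HECPP murine endothelial cells in M199 with 10% FCS, 37 °C, 5% CO₂. Seeded at 10⁵ cells/well, incubated overnight, then exposed to compound for 24 h. MTT added for 2 h and formazan dissolved in 0.04 N HCl/isopropanol. Absorbance read at 550 nm with 630 nm reference, expressed as percent of metabolically active cells.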

HECPP [2] = assay: Activation of NF-kappaB in HECPP cells at 30 ug/mL; format: functional, cell-based; details: Mus musculus
Summary of the method: (§2)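 HECPP murine endothelial cells (2.5 × 10⁷) exposed to compound for 2 h. Nuclear extracts prepared, and 5 µg nuclear protein incubated with poly(dI/dC) on ice for 10 min. A ³²P-labeled κ-enhancer NF-κB consensus oligonucleotide was then added. Complexes were resolved on a 4% polyacrylamide gel in 0.25× TBE at 150 V for 2 h, then read by autoradiography (EMSA).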

MC-38 (Mus musculus) [3] = assay: Induction of hemorrhagic necrosis in colon 38 tumor bearing C57B1/6 mouse at 190 mg/kg, ip after 24 hrs relative to control; details: route intraperitoneal
[4] = Induction of TNF production in murine splenocytes at 100 ug/mL
Splenocyte [5] = assay: Induction of TNF secretion in mouse splenocytes at 30 ug/mL after 4 hrs; format: functional
Summary of the method: (§3)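 Primary male mouse splenocytes, RBC-lysed, plated at 3 × 10⁶ cells/well in Alpha-MEM with 10% FCS. Treated with compound for 4 h at 37 °C. Supernatant TNF measured by ELISA, each sample in duplicate, with triplicate wells per condition. Mean ± SEM reported.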

Splenocyte [6] = assay: Induction of TNF secretion in mouse splenocytes at 10 ug/mL after 4 hrs; format: functional; summary of the method: as §3
MC-38 (Mus musculus) [7] = assay: Induction of hemorrhagic necrosis in colon 38 tumor bearing C57B1/6 mouse at 25 mg/kg, ip after 24 hrs relative to control; details: route intraperitoneal
HECPP [8] = assay: Activation of NF-kappaB in HECPP cells at 10 ug/mL; format: functional, cell-based; details: Mus musculus; summary of the method: as §2
[9] = Cytotoxicity against HECPP cells assessed as reduction of cell viability at 600 ug/mL after 24 hrs by MTT assay; format: cell-based; details: mouse; summary of the method: as §1
Splenocyte [10] = assay: Induction of TNF secretion in mouse splenocytes at 100 ug/mL after 4 hrs; format: functional; summary of the method: as §3
MC-38 (Mus musculus) [11] = assay: Induction of hemorrhagic necrosis in colon 38 tumor bearing C57B1/6 mouse at 200 mg/kg, ip after 24 hrs relative to control; details: route intraperitoneal
HECPP [12] = assay: Activation of NF-kappaB in HECPP cells at 1000 ug/mL; format: functional, cell-based; details: Mus musculus; summary of the method: as §2
HECPP [13] = assay: Activation of NF-kappaB in HECPP cells at 300 ug/mL; format: functional, cell-based; details: Mus musculus; summary of the method: as §2

With `Cc1ccc2c(=O)c3cccc(CC(=O)O)c3oc2c1N=[N+]=[N-]` the Activity [1] was 50%, the Activity (HECPP [2]) was “Active” and the Activity (MC-38 (Mus musculus) [3]) was over 95%. It also gave a TNF production [4] of under 50 pg/mL and an Activity (Splenocyte [5]) of under 50 pg/mL.
In the case of `Cc1ccc2c(=O)c3cccc(CC(=O)O)c3oc2c1C` [VADIMEZAN], the Activity (Splenocyte [6]) is reported as 180 pg/mL, the Activity (MC-38 (Mus musculus) [7]) is reported as over 95% and the Activity (HECPP [8]) is reported as “Active”.
Molecule `[N-]=[N+]=Nc1cccc2c(=O)c3cccc(CC(=O)O)c3oc12` has an Activity [9] of 50%, an Activity (Splenocyte [10]) of 110 pg/mL and an Activity (MC-38 (Mus musculus) [11]) of over 95%. For the same molecule, the Activity (HECPP [12]) was “Active” and the Activity (HECPP [13]) was “Active”.
